Experiments:
[1] = system: Escherichia coli BL21(DE3); assay: Ratio of Kcat to Km for Escherichia coli BL21 DE3 beta-lactamase VIM-19 by microacidimetric method
Method in brief: (§1)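 Enzyme overexpressed from modified pET9a in E. coli BL21(DE3), released by sonication, and purified on Q Sepharose (20 mM Tris-HCl pH 7.4, 0–500 mM NaCl gradient) then Superose 12. Protein measured by Bio-Rad assay against a BSA standard.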

[2] = system: Escherichia coli BL21(DE3); assay: Hydrolytic activity of Escherichia coli BL21 DE3 beta-lactamase VIM-19 by microacidimetric method; method in brief: as §1
[3] = system: CO/N=C(\C(=O)N[C@@H]1C(=O)N2C(C(=O)O)=C(COC(N)=O)CS[C@H]12)c1ccco1; assay: (§2) Ratio of Kcat to Km for beta-lactamase VIM-1 in Escherichia coli DH5alpha expressing pBCLL/39H by microacidimetric method
[4] = system: CC(=O)OCC1=C(C(=O)O)N2C(=O)[C@@H](NC(=O)Cc3cccs3)[C@H]2SC1; assay: as §2
[5] = system: C[C@@H](O)[C@H]1C(=O)N2C(C(=O)O)=C(S[C@@H]3CN[C@H](C(=O)N(C)C)C3)[C@H](C)[C@H]12; assay: as §2
[6] = system: CC(C)(O/N=C(\C(=O)N[C@@H]1C(=O)N2C(C(=O)[O-])=C(C[n+]3ccccc3)CS[C@H]12)c1csc(N)n1)C(=O)O; assay: as §2
[7] = system: CCN1CCN(C(=O)N[C@@H](C(=O)N[C@@H]2C(=O)N3[C@@H]2SC(C)(C)[C@@H]3C(=O)O)c2ccccc2)C(=O)C1=O; assay: as §2
[8] = system: CO[C@@]1(NC(=O)Cc2cccs2)C(=O)N2C(C(=O)O)=C(COC(N)=O)CS[C@@H]21; assay: as §2
[9] = system: CO/N=C(\C(=O)N[C@@H]1C(=O)N2C(C(=O)O)=C(COC(C)=O)CS[C@H]12)c1csc(N)n1; assay: as §2
[10] = system: CC1(C)S[C@@H]2[C@H](NC(=O)Cc3ccccc3)C(=O)N2[C@H]1C(=O)O; assay: as §2
[11] = system: CO/N=C(\C(=O)N[C@@H]1C(=O)N2C(C(=O)O)=C(COC(N)=O)CS[C@H]12)c1ccco1; assay: (§3) Hydrolytic activity of beta-lactamase VIM-1 in Escherichia coli DH5alpha expressing pBCLL/39H by microacidimetric method
[12] = system: CC(=O)OCC1=C(C(=O)O)N2C(=O)[C@@H](NC(=O)Cc3cccs3)[C@H]2SC1; assay: as §3
[13] = system: CCN1CCN(C(=O)N[C@@H](C(=O)N[C@@H]2C(=O)N3[C@@H]2SC(C)(C)[C@@H]3C(=O)O)c2ccccc2)C(=O)C1=O; assay: as §3
[14] = system: CO[C@@]1(NC(=O)Cc2cccs2)C(=O)N2C(C(=O)O)=C(COC(N)=O)CS[C@@H]21; assay: as §3
[15] = system: CO/N=C(\C(=O)N[C@@H]1C(=O)N2C(C(=O)O)=C(COC(C)=O)CS[C@H]12)c1csc(N)n1; assay: as §3
[16] = system: CC1(C)S[C@@H]2[C@H](NC(=O)Cc3ccccc3)C(=O)N2[C@H]1C(=O)O; assay: as §3
[17] = system: CO/N=C(\C(=O)N[C@@H]1C(=O)N2C(C(=O)O)=C(COC(N)=O)CS[C@H]12)c1ccco1; assay: (§4) Ratio of Kcat to Km for Escherichia coli DH10B beta-lactamase VIM-2 by microacidimetric method; details: Escherichia coli str. K-12 substr. DH10B
[18] = system: CC(=O)OCC1=C(C(=O)O)N2C(=O)[C@@H](NC(=O)Cc3cccs3)[C@H]2SC1; assay: as §4; details: Escherichia coli str. K-12 substr. DH10B
[19] = system: C[C@@H](O)[C@H]1C(=O)N2C(C(=O)O)=C(S[C@@H]3CN[C@H](C(=O)Nc4cccc(C(=O)O)c4)C3)[C@H](C)[C@H]12; assay: as §4; details: Escherichia coli str. K-12 substr. DH10B
[20] = system: CC1(C)S[C@@H]2[C@H](NC(=O)[C@H](N)c3ccc(O)cc3)C(=O)N2[C@H]1C(=O)O; assay: as §4; details: Escherichia coli str. K-12 substr. DH10B
[21] = system: CC1(C)S[C@@H]2[C@H](NC(=O)[C@H](C(=O)O)c3ccsc3)C(=O)N2[C@H]1C(=O)O; assay: as §4; details: Escherichia coli str. K-12 substr. DH10B
[22] = system: C[C@@H](O)[C@H]1C(=O)N2C(C(=O)O)=C(S[C@@H]3CN[C@H](C(=O)N(C)C)C3)[C@H](C)[C@H]12; assay: as §4; details: Escherichia coli str. K-12 substr. DH10B
[23] = system: CC(C)(O/N=C(\C(=O)N[C@@H]1C(=O)N2C(C(=O)[O-])=C(C[n+]3ccccc3)CS[C@H]12)c1csc(N)n1)C(=O)O; assay: as §4; details: Escherichia coli str. K-12 substr. DH10B
[24] = system: CCN1CCN(C(=O)N[C@@H](C(=O)N[C@@H]2C(=O)N3[C@@H]2SC(C)(C)[C@@H]3C(=O)O)c2ccccc2)C(=O)C1=O; assay: as §4; details: Escherichia coli str. K-12 substr. DH10B
[25] = system: CO[C@@]1(NC(=O)Cc2cccs2)C(=O)N2C(C(=O)O)=C(COC(N)=O)CS[C@@H]21; assay: as §4; details: Escherichia coli str. K-12 substr. DH10B
[26] = system: C[C@@H](O)[C@H]1C(=O)N2C(C(=O)O)=C(SCCNC=N)C[C@H]12; assay: as §4; details: Escherichia coli str. K-12 substr. DH10B
[27] = system: CO/N=C(\C(=O)N[C@@H]1C(=O)N2C(C(=O)[O-])=C(C[N+]3(C)CCCC3)CS[C@H]12)c1csc(N)n1; assay: as §4; details: Escherichia coli str. K-12 substr. DH10B
[28] = system: CO/N=C(\C(=O)N[C@@H]1C(=O)N2C(C(=O)O)=C(COC(C)=O)CS[C@H]12)c1csc(N)n1; assay: as §4; details: Escherichia coli str. K-12 substr. DH10B
[29] = system: CC1(C)S[C@@H]2[C@H](NC(=O)Cc3ccccc3)C(=O)N2[C@H]1C(=O)O; assay: as §4; details: Escherichia coli str. K-12 substr. DH10B
[30] = system: CO/N=C(\C(=O)N[C@@H]1C(=O)N2C(C(=O)O)=C(COC(N)=O)CS[C@H]12)c1ccco1; assay: (§5) Hydrolytic activity of Escherichia coli DH10B beta-lactamase VIM-2 by microacidimetric method; details: Escherichia coli str. K-12 substr. DH10B
[31] = system: CC(=O)OCC1=C(C(=O)O)N2C(=O)[C@@H](NC(=O)Cc3cccs3)[C@H]2SC1; assay: as §5; details: Escherichia coli str. K-12 substr. DH10B
[32] = system: C[C@@H](O)[C@H]1C(=O)N2C(C(=O)O)=C(S[C@@H]3CN[C@H](C(=O)Nc4cccc(C(=O)O)c4)C3)[C@H](C)[C@H]12; assay: as §5; details: Escherichia coli str. K-12 substr. DH10B
[33] = system: CC1(C)S[C@@H]2[C@H](NC(=O)[C@H](N)c3ccc(O)cc3)C(=O)N2[C@H]1C(=O)O; assay: as §5; details: Escherichia coli str. K-12 substr. DH10B
[34] = system: CC1(C)S[C@@H]2[C@H](NC(=O)[C@H](C(=O)O)c3ccsc3)C(=O)N2[C@H]1C(=O)O; assay: as §5; details: Escherichia coli str. K-12 substr. DH10B
[35] = system: C[C@@H](O)[C@H]1C(=O)N2C(C(=O)O)=C(S[C@@H]3CN[C@H](C(=O)N(C)C)C3)[C@H](C)[C@H]12; assay: as §5; details: Escherichia coli str. K-12 substr. DH10B
[36] = system: CC(C)(O/N=C(\C(=O)N[C@@H]1C(=O)N2C(C(=O)[O-])=C(C[n+]3ccccc3)CS[C@H]12)c1csc(N)n1)C(=O)O; assay: as §5; details: Escherichia coli str. K-12 substr. DH10B
[37] = system: CCN1CCN(C(=O)N[C@@H](C(=O)N[C@@H]2C(=O)N3[C@@H]2SC(C)(C)[C@@H]3C(=O)O)c2ccccc2)C(=O)C1=O; assay: as §5; details: Escherichia coli str. K-12 substr. DH10B
[38] = system: C[C@H]1[C@H](NC(=O)/C(=N\OC(C)(C)C(=O)O)c2csc(N)n2)C(=O)N1S(=O)(=O)O; assay: as §5; details: Escherichia coli str. K-12 substr. DH10B
[39] = system: CO[C@@]1(NC(=O)Cc2cccs2)C(=O)N2C(C(=O)O)=C(COC(N)=O)CS[C@@H]21; assay: as §5; details: Escherichia coli str. K-12 substr. DH10B
[40] = system: C[C@@H](O)[C@H]1C(=O)N2C(C(=O)O)=C(SCCNC=N)C[C@H]12; assay: as §5; details: Escherichia coli str. K-12 substr. DH10B
[41] = system: CO/N=C(\C(=O)N[C@@H]1C(=O)N2C(C(=O)[O-])=C(C[N+]3(C)CCCC3)CS[C@H]12)c1csc(N)n1; assay: as §5; details: Escherichia coli str. K-12 substr. DH10B
[42] = system: CO/N=C(\C(=O)N[C@@H]1C(=O)N2C(C(=O)O)=C(COC(C)=O)CS[C@H]12)c1csc(N)n1; assay: as §5; details: Escherichia coli str. K-12 substr. DH10B
[43] = system: CC1(C)S[C@@H]2[C@H](NC(=O)Cc3ccccc3)C(=O)N2[C@H]1C(=O)O; assay: as §5; details: Escherichia coli str. K-12 substr. DH10B

CO/N=C(\C(=O)N[C@@H]1C(=O)N2C(C(=O)[O-])=C(C[N+]3(C)CCCC3)CS[C@H]12)c1csc(N)n1
kcat/Km [1]: 230000 M⁻¹ s⁻¹
kcat [2]: 12.5 s⁻¹

CO[C@@]1(NC(=O)Cc2cccs2)C(=O)N2C(C(=O)O)=C(COC(N)=O)CS[C@@H]21
kcat/Km [1]: 80000 M⁻¹ s⁻¹
kcat [2]: 4 s⁻¹

C[C@@H](O)[C@H]1C(=O)N2C(C(=O)O)=C(SCCNC=N)C[C@H]12
kcat/Km [1]: 370000 M⁻¹ s⁻¹
kcat [2]: 8.2 s⁻¹

C[C@@H](O)[C@H]1C(=O)N2C(C(=O)O)=C(S[C@@H]3CN[C@H](C(=O)N(C)C)C3)[C@H](C)[C@H]12
kcat/Km [1]: 140000 M⁻¹ s⁻¹
kcat [2]: 1.3 s⁻¹

C[C@@H](O)[C@H]1C(=O)N2C(C(=O)O)=C(S[C@@H]3CN[C@H](C(=O)Nc4cccc(C(=O)O)c4)C3)[C@H](C)[C@H]12
kcat/Km [1]: 30000 M⁻¹ s⁻¹
kcat [2]: 0.6 s⁻¹

C[C@H]1[C@H](NC(=O)/C(=N\OC(C)(C)C(=O)O)c2csc(N)n2)C(=O)N1S(=O)(=O)O
kcat [2]: < 0.1 s⁻¹

BlaVIM-1 (Escherichia coli) (from UniProt Q8GDC1)
kcat/Km [3]: 7.7e+06 M⁻¹ s⁻¹
kcat/Km [4]: 5.3e+06 M⁻¹ s⁻¹
kcat/Km [5]: 270000 M⁻¹ s⁻¹
kcat/Km [6]: 76000 M⁻¹ s⁻¹
kcat/Km [7]: 530000 M⁻¹ s⁻¹
kcat/Km [8]: 200000 M⁻¹ s⁻¹
kcat/Km [9]: 680000 M⁻¹ s⁻¹
kcat/Km [10]: 34000 M⁻¹ s⁻¹
kcat [11]: 324 s⁻¹
kcat [12]: 281 s⁻¹
kcat [13]: 1860 s⁻¹
kcat [14]: 26 s⁻¹
kcat [15]: 169 s⁻¹
kcat [16]: 29 s⁻¹

Metallo-beta-lactamase (Escherichia coli) (from UniProt Q5U7L7)
kcat/Km [17]: 550000 M⁻¹ s⁻¹
kcat/Km [18]: 1.28e+06 M⁻¹ s⁻¹
kcat/Km [19]: 22000 M⁻¹ s⁻¹
kcat/Km [20]: 550000 M⁻¹ s⁻¹
kcat/Km [21]: 690000 M⁻¹ s⁻¹
kcat/Km [22]: 280000 M⁻¹ s⁻¹
kcat/Km [23]: 900000 M⁻¹ s⁻¹
kcat/Km [24]: 450000 M⁻¹ s⁻¹
kcat/Km [25]: 120000 M⁻¹ s⁻¹
kcat/Km [26]: 990000 M⁻¹ s⁻¹
kcat/Km [27]: 30000 M⁻¹ s⁻¹
kcat/Km [28]: 860000 M⁻¹ s⁻¹
kcat/Km [29]: 1.14e+06 M⁻¹ s⁻¹
kcat [30]: 12.1 s⁻¹
kcat [31]: 56.2 s⁻¹
kcat [32]: 0.2 s⁻¹
kcat [33]: 29.7 s⁻¹
kcat [34]: 31.7 s⁻¹
kcat [35]: 1.4 s⁻¹
kcat [36]: 88.7 s⁻¹
kcat [37]: 32.7 s⁻¹
kcat [38]: < 0.5 s⁻¹
kcat [39]: 2.8 s⁻¹
kcat [40]: 9.9 s⁻¹
kcat [41]: 4.7 s⁻¹
kcat [42]: 27.5 s⁻¹
kcat [43]: 55.8 s⁻¹

— ChEMBL document CHEMBL1212777, “Novel VIM metallo-beta-lactamase variant from clinical isolates of Enterobacteriaceae from Algeria” (2010)
